Most compounds without a hit are left out; they make up all but 2.9% or so of the library.
ABHD5-PLIN5 inh: blocks binding of human ABHD5 to perilipin-5; inhibition, % at 4 µM; actives 0.78% (n = 360,000); Split G. princeps luciferase complementation, luminescence, 4 h; Q00G26+Q8WTS1; AID 602281;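 active means inhibition above the mean inhibition across every tested compound plus 3 SD, cut at about 22% in these data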;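 further: 0% = DMSO only wells and the 100% control is not disclosed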
Target sequence (Q00G26 whole entry, looked up): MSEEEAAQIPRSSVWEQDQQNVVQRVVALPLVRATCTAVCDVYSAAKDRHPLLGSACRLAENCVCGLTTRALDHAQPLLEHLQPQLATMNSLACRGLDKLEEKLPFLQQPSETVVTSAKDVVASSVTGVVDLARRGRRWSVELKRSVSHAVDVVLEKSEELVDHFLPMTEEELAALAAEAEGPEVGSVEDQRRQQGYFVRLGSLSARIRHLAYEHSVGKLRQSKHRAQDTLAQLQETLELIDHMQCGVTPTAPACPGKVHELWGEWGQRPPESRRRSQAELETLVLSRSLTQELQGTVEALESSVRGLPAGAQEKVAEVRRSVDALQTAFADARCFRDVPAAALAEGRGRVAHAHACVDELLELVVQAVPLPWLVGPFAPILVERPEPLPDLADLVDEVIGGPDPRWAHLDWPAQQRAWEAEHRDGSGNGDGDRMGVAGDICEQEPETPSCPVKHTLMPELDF
Target sequence (Q8WTS1 whole entry, looked up): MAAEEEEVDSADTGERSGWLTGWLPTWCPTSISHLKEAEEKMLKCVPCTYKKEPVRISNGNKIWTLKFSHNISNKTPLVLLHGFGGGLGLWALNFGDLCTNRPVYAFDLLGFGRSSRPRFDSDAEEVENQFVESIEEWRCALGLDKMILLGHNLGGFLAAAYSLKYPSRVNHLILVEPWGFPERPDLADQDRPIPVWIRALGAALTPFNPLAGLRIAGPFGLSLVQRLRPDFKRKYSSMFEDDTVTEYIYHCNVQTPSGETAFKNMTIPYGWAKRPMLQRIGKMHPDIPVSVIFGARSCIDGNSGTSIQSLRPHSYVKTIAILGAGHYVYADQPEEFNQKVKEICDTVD
A3G deaminase: inhibitors of human APOBEC3G DNA deaminase. Q9HC16. recombinant A3G, ssDNA deamination FAM/TAMRA fluorescence. inhibition, % at 20 µM. actives 0.28% (n = 330,000). AID 493012;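 active means inhibition of at least 40% at 20 µM, with no more than 30% in the related APOBEC3A deaminase screen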;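 further: plate controls were DMSO wells with A3G for no effect and wells lacking A3G enzyme for full effect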
NS3 helicase inh: blocks Hepatitis C virus NS3 helicase unwinding; NS3 helicase DNA unwinding, Cy5 molecular beacon fluorescence; actives 0.56% (n = 290,000); inhibition, % at 10.9 µM;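 active means inhibition above the mean of all tested compounds plus 3 SD, set per campaign, cut at about 35% in these data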;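 further: 0% = DMSO wells and 100% = thioflavine S control wells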
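assay system = NS3 helicase fragment of HCV | buffer or medium = MOPS pH 6.5, MgCl2, DTT, Tween20, BSA | timing = 60 min unwinding reaction at 25 °C after ATP addition | signal = Cy5 beacon fluorescence read at start and 1 h | read-out basis = % inhibition of unwinding | control set = low DMSO, high thioflavine S at 110 µM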
HCV core dimer: blocks dimerization of HCV core protein | TR-FRET GST/Flag-core106 dimerization, 1536-well | inhibition, % at 5 µM | actives 0.33% (n = 300,000) | AID 1899;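 active means inhibition above the mean of all tested compounds plus 3 SD, set per screening campaign, cut at about 45% in these data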
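assay system = GST-tagged and Flag-tagged HCV core protein residues 1-106 | controls = unlabelled core106 and no-GST-core106 wells | incubation = compound-protein-antibody incubation 4 h at 22.5 °C | probe or stimulus = Eu donor and XL665 acceptor anti-tag antibodies | read-out = % inhibition based on acceptor/donor emission ratio | signal = TR-FRET 671 and 617 nm emission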
PRMT1 FP inh: PRMT1 (human) inhibition, primary screen. actives 1.3% (n = 370,000). inhibition, % at 2.79 µM. recombinant PRMT1, activity-based probe fluorescence polarization. AID 652257;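 active means inhibition above about 21% made by adding two undisclosed values, limit read from the data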
A3A deaminase: human APOBEC3A DNA deaminase inhibition | recombinant A3A, FAM/TAMRA ssDNA deamination fluorescence | inhibition, % at 20 µM | actives 0.41% (n = 330,000) | AID 493011 | P31941;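 active means at least 40% inhibition at 20 µM here, with at most 30% in a related deaminase screen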;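 further: plate controls were A3A with DMSO for no effect and wells lacking A3A enzyme for full effect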
NS3 helicase cf: HCV NS3 helicase inhibition, confirmation assay; shares compounds with NS3 helicase inh; actives 31% (n = 1,600); inhibition, % at 10.9 µM; NS3 helicase DNA unwinding, Cy5 molecular beacon fluorescence;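 active means inhibition above the mean of all tested compounds plus 3 SD, cutoff set per campaign, cut at about 36% in these data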
DNA FID counter: counter-screen for HCV NS3 helicase inhibitors: DNA intercalator displacement; shares compounds with NS3 helicase inh; DNA fluorescent intercalator displacement, fluorescence; inhibition, % at 7.9 µM; actives 4% (n = 1,600); AID 1945; in the data active means inhibition above about 37%;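 further: 0% = vehicle and 100% = reference compound; higher means more displacement of ethidium bromide from the DNA hairpin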
FID counter DR: DNA intercalator displacement in dose response. shares compounds with NS3 helicase inh. fluorescent intercalator displacement from DNA, fluorescence. IC50, µM. 120 tested, under 10 active; call rule not given here
The depositor's hits bear a star; . = no result given.

SMILES | ABHD5-PLIN5 inh | A3G deaminase | NS3 helicase inh | HCV core dimer | PRMT1 FP inh | A3A deaminase | NS3 helicase cf | DNA FID counter | others
COc1ccc(CNC(C)Cc2cccs2)cc1 (stereo not drawn) | -6 | -11 | -4 | -1 | -2 | 2 | . | .
Nc1nonc1OCCCCOc1nonc1N | 0 | -4 | 7 | -1 | -1 | -4 | . | .
Cc1ccc(N2C(=O)NC(=O)/C(=C\c3cc(C)n(-c4ccc(C(=O)O)cc4)c3C)C2=O)cc1 | 7 | 0 | 26 | 17 | 0 | 7 | . | .
CN(C)C1C(=O)C(C(N)=O)=C(O)C2(O)C(=O)C3=C(O)c4c(O)cccc4C(C)(O)C3C(O)C12 (stereo not drawn) | 7 | 62 | 96* | -9 | 49* | 88 | 10 | 19
COc1ccc(Oc2cc(NC(=O)c3nn(C)cc3[N+](=O)[O-])cc([N+](=O)[O-])c2)cc1 | 5 | -3 | -2 | 5 | 1 | 0 | . | .
CCN(CC)c1ccc(N=Cc2c(O)n(Cc3ccco3)c(=O)[nH]c2=O)cc1 | -9 | -3 | 37* | 6 | 21 | -1 | 4 | -2
CCOc1ccc(N2C(=O)/C(=C/c3ccc(C)o3)C(=O)NC2=S)cc1 | -7 | 31 | 49* | 31 | 15 | 20 | 70* | -2
COc1ccc(CC(=O)Nc2ccc3c(C(F)(F)F)cc(=O)oc3c2)cc1OC | 4 | -7 | 59* | -1 | 0 | 0 | -13 | -21
CCOP(=O)(OCC)C1(O)C(=O)Nc2ccc(Br)cc21 (stereo not drawn) | -9 | -8 | 0 | 1 | -1 | 0 | . | .
O=c1[nH]c2ccccc2n1C1CCN(C(c2cc3ccccc3o2)c2nnnn2-c2ccc3c(c2)OCCO3)CC1 (stereo not drawn) | 3 | . | . | . | 0 | . | . | .
CN1C(=O)N(C)C(=O)C2(Cc3cc(N)ccc3N3CCN(c4ccccc4F)CC32)C1=O (stereo not drawn) | . | -7 | 1 | 24 | 12 | -4 | . | .
CCCCN1C(=O)/C(=C/c2ccc(N3CCCCCC3)cc2)C(=O)NC1=S | . | -8 | 39* | 12 | . | 28 | 29 | 0
COc1ccc(OC)c(N2C(=O)/C(=C/c3ccco3)C(=O)NC2=S)c1 | . | 88 | 44* | 83* | . | 99 | 104* | 62*
CS(=O)(=O)c1ccc(C2=C(CNC(=O)c3cccnc3)[C@H]3CC[C@@H](C2)N3Cc2ccccc2)cc1 | 5 | . | . | . | -4 | . | . | .
O=C(N/N=C/c1c(O)n(CCC2=CCCCC2)c(=S)[nH]c1=O)c1ccccc1 | 0 | -10 | 40* | 18 | -2 | -2 | 99* | 4 | FID counter DR=>79
CC(C)c1ccc(-n2c(O)c(C=NC(CCS(C)=O)C(=O)O)c(=O)[nH]c2=S)cc1 (stereo not drawn) | 2 | 3 | 40* | -5 | 0 | -5 | -8 | 12
CN(C)C(=O)Oc1ccc(Cl)c2ccccc12 | -2 | -2 | -1 | 2 | -4 | 1 | . | .
Cc1ccc(N2C(=O)NC(=O)/C(=C\C=C\c3ccco3)C2=O)cc1C | 15 | . | 38* | 8 | 18 | . | 62* | 15 | FID counter DR=>79
O=C1NC(=O)N(c2ccccc2)C(=O)/C1=C/C=C/c1ccco1 | 22 | 3 | 45* | 5 | 15 | 11 | -5 | 14
CCOC(=O)C(O)(c1ccc(N(CC)S(=O)(=O)c2ccc(C)cc2)cc1)C(F)(F)F (stereo not drawn) | -4 | -3 | -12 | -4 | 1 | -1 | . | .
Cc1cc(N2CCOCC2)ccc1/C=C1\C(=O)NC(=O)N(c2ccccc2)C1=O | 18 | -4 | 11 | 4 | 1 | -4 | . | .
O=C1NC(=O)N(c2ccc(Cl)cc2)C(=O)/C1=C\c1ccc(Sc2nc3ccccc3[nH]2)o1 | 4 | 15 | 44* | 23 | 18 | 22 | 76* | -7
COc1ccc(N2C(=O)/C(=C/c3ccc(C)o3)C(=O)NC2=S)cc1 | 9 | 12 | -2 | . | 11 | 16 | . | .
CCc1ccc(N2C(=O)NC(=O)/C(=C\c3cc(C)n(-c4cc(C(=O)O)cc(C(=O)O)c4)c3C)C2=O)cc1 | -3 | 50 | 40* | 9 | 2 | 85 | -5 | 5
CN(C)c1ccc(/C=C/C=C2/C(=O)NC(=O)N(c3ccccc3)C2=O)cc1 | -1 | . | 10 | . | -9 | . | . | .
SMILES | ABHD5-PLIN5 inh | A3G deaminase | NS3 helicase inh | HCV core dimer | PRMT1 FP inh | A3A deaminase | NS3 helicase cf | DNA FID counter | others
CCN1C(=O)N(CC)C(=O)C2(Cc3ccccc3N3CCN(c4ccccc4)CC32)C1=O (stereo not drawn) | -6 | 11 | 45* | 6 | 1 | -2 | -20 | -32
COc1ccc(N2C(=O)/C(=C/c3cc(C)n(-c4ccc(C)cn4)c3C)C(=O)NC2=S)c(OC)c1 | 0 | 6 | 2 | 23 | 6 | 3 | . | .
CCCNc1nc(OC)nc(N2CC3CC(C2)c2cccc(=O)n2C3)n1 (stereo not drawn) | -4 | -6 | 2 | -2 | -5 | 2 | . | .
CC1(C)CSC(=NCc2ccccc2)N1 | 1 | -8 | -2 | -4 | 1 | -6 | . | .
Cc1ccc(N2C(=O)/C(=C/c3ccc(CN(CCC#N)S(C)(=O)=O)o3)C(=O)NC2=S)cc1C | . | 41 | 44* | 51* | . | 53 | 66* | 24
Cc1ccc(N2C(=O)NC(=O)/C(=C/c3ccc(-c4ccc(C(=O)O)c(Cl)c4)o3)C2=O)cc1 | 22* | 9 | 39* | 7 | 12 | 34 | 36* | 9
CC(C)(C)N1C(=O)NC(=O)/C(=C\c2ccc3c(c2)CCN3CCCCl)C1=O | 2 | -3 | 97* | 13 | 3 | 0 | -12 | 4
O=C(O)CC1OCC=C2CN3CCC45C6=CC(=O)C(=O)C([N+](=O)[O-])=C6NC4C1C2CC35 (stereo not drawn) | -12 | . | 19 | 22 | . | . | -16 | 17
Cc1cc(/C=C2\C(=O)NC(=O)N(c3cccc(F)c3)C2=O)c(C)n1-c1ccc(C(=O)O)c(Cl)c1 | 8 | 5 | 16 | 14 | 20 | 20 | . | .
O=C1C2CCN(CC2)C12CC2c1ccc(C(F)(F)F)cc1 (stereo not drawn) | 6 | -11 | 39* | 1 | 1 | -2 | -8 | 20
CCCCOC1OCN(C2CCCCC2)CC1(C)C (stereo not drawn) | -2 | . | . | . | -1 | . | . | .
Cc1c(OC(=O)N(C)C)ccc2c1O/C(=C\c1ccco1)C2=O | 6 | -6 | 59* | . | 17 | -1 | -5 | -17
